Tests used:
[1] = Tested in vitro inhibitory activity against human oral epidermoid carcinoma KB cells; format: functional, cell-based
Summary of the method: (§1)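 MTT growth assay: 2 × 10³ cells/well exposed to compound or left untreated for 72 h. MTT then added for 4 h more; formazan dissolved in DMSO and OD read at 540 nm. % inhibition = [1 − OD sample/OD control] × 100. IC₅₀ (μM) is the concentration giving 50% growth inhibition. Single-concentration inhibition measured at 100 μg/mL.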

[2] = test system: L1210; assay: Tested in vitro inhibitory activity against murine leukemia L1210; format: functional, cell-based; conditions: Mus musculus; summary of the method: as §1
[3] = test system: MKN-45; assay: Tested in vitro against MKN-45 human stomach adenocarcinoma; format: functional, cell-based; conditions: MKN-45, Stomach; summary of the method: as §1
[4] = test system: HOS-TE85; assay: Tested in vitro against MNNG/HOS cell line human osteosarcoma; format: functional, cell-based; summary of the method: as §1
[5] = test system: SW48; assay: Tested in vitro against SW-48 human colon adenocarcinoma; format: functional, cell-based; summary of the method: as §1
[6] = test system: COLO 320; assay: Tested in vitro against colo-320 human colon adenocarcinoma; format: functional, cell-based; conditions: COLO 320, Colon; summary of the method: as §1
[7] = test system: PC-9; assay: Tested in vitro against PC-9 human lung adenocarcinoma; format: functional, cell-based; summary of the method: as §1
[8] = test system: A-375; assay: Tested in vitro against A-375 cell line human melanoma; format: functional, cell-based; summary of the method: as §1
[9] = test system: OST; assay: Tested in vitro against OST human osteosarcoma; format: functional, cell-based; summary of the method: as §1
[10] = test system: KKLS; assay: Tested in vitro against KKLS human stomach adenocarcinoma; format: functional, cell-based; summary of the method: as §1
[11] = test system: PC-8; assay: Tested in vitro against PC-8 human lung adenocarcinoma; format: functional, cell-based; summary of the method: as §1
[12] = test system: HT-1080; assay: Tested in vitro against HT1080 cell line human fibrosarcoma; format: functional, cell-based; summary of the method: as §1
[13] = test system: KATO III stomach cancer cell line; assay: Tested in vitro against KATO-III human stomach adenocarcinoma; format: functional, cell-based; summary of the method: as §1
[14] = test system: ST-KM-1; assay: Tested in vitro against ST-KM human stomach adenocarcinoma; format: functional, cell-based; conditions: ST-KM-1, Stomach; summary of the method: as §1
[15] = test system: MCF7; assay: Tested in vitro against MCF-7 human breast adenocarcinoma; format: functional, cell-based; summary of the method: as §1
[16] = test system: QG-95; assay: Tested in vitro against QG-95 human squamous cell carcinoma; format: functional, cell-based; summary of the method: as §1
[17] = test system: PC-13; assay: Tested in vitro against PC-13 human lung large cell carcinoma; format: functional, cell-based; summary of the method: as §1
[18] = test system: L1210; assay: Percent inhibition against murine leukemia L1210 at 100 ug/mL; format: functional; conditions: Mus musculus; summary of the method: as §1
[19] = Percent inhibition against human oral epidermoid carcinoma KB cells at 100 ug/mL; format: functional; summary of the method: as §1
[20] = test system: Mus musculus; assay: Weight change in M5076 mouse reticulum cell sarcoma after administration at 750 mg/kg orally; format: functional; conditions: route oral
Summary of the method: (§2)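 Female BDF₁ mice with subcutaneous axillary M5076 (10⁶ cells), oral dosing on days 1, 4, 7, 10, 13 and 16 in saline or 5% DMA/0.5% CMC. Body weight change (g) = mean weight on day 20 minus mean weight on day 1.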

[21] = test system: Mus musculus; assay: Weight change in M5076 mouse reticulum cell sarcoma after administration at 500 mg/kg orally; format: functional; conditions: route oral; summary of the method: as §2
[22] = test system: Mus musculus; assay: Weight change in M5076 mouse reticulum cell sarcoma after administration at 125 mg/kg orally; format: functional; conditions: route oral; summary of the method: as §2
[23] = test system: Mus musculus; assay: Percent inhibition against M5076 mouse reticulum cell sarcoma after administration at 750 mg/kg orally on day 20; format: functional; conditions: M5076, 480 h, route oral
Summary of the method: (§3)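 M5076 cells (10⁶ viable, counted by Trypan blue exclusion) implanted subcutaneously into the axillary region of female BDF₁ mice. Drug given orally on days 1, 4, 7, 10, 13 and 16 after inoculation, in saline or in 5% dimethylacetamide/0.5% carboxymethyl cellulose. Six mice per group (three at 400 mg/kg); untreated controls, nine mice. Tumor volume = 0.5 × length × width²; inhibition (%) = (1 − Vt/Vc) × 100 on day 20.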

[24] = test system: Mus musculus; assay: Percent inhibition against M5076 mouse reticulum cell sarcoma after administration at 62.5 mg/kg orally on day 20; format: functional; conditions: M5076, 480 h, route oral; summary of the method: as §3
[25] = test system: Mus musculus; assay: Tested for 60-day survivors after administration at 62.5 mg/kg orally in M5076 mouse reticulum cell sarcoma; format: functional; conditions: route oral
Summary of the method: (§4)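 Female BD2F1 mice were implanted s.c. with 1 × 10^6 M5076 cells and dosed orally on days 1, 4, 7, 10, 13 and 16. Vehicle was saline or 5% DMA in 0.5% CMC. Groups had six mice (three at 400 mg/kg), with nine untreated controls. The number of mice alive at 60 days was counted.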

[26] = test system: Mus musculus; assay: Percent treated was determined after administration at 750 mg/kg orally; format: functional; conditions: route oral
Summary of the method: (§5)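 Female BDF₁ mice bearing subcutaneous M5076 (10⁶ cells, axillary). Oral dosing in saline or 5% DMA/0.5% CMC on days 1, 4, 7, 10, 13 and 16. Groups of six (three at 400 mg/kg), nine untreated controls. T/C (%) = median survival day of treated/median survival day of untreated controls × 100; 60-day survivors also recorded.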

[27] = test system: Mus musculus; assay: Percent treated was determined after administration at 125 mg/kg orally; format: functional; conditions: route oral; summary of the method: as §5
[28] = test system: Mus musculus; assay: Percent inhibition against M5076 mouse reticulum cell sarcoma after administration at 500 mg/kg orally on day 20; format: functional; conditions: M5076, 480 h, route oral; summary of the method: as §3
[29] = test system: Mus musculus; assay: Percent inhibition against M5076 mouse reticulum cell sarcoma after administration at 125 mg/kg orally on day 20; format: functional; conditions: M5076, 480 h, route oral; summary of the method: as §3
[30] = test system: Mus musculus; assay: Tested for 60-day survivors after administration at 250 mg/kg orally in M5076 mouse reticulum cell sarcoma; format: functional; conditions: route oral; summary of the method: as §4
[31] = test system: Mus musculus; assay: Weight change in M5076 mouse reticulum cell sarcoma after administration at 250 mg/kg orally; format: functional; conditions: route oral; summary of the method: as §2
[32] = test system: Mus musculus; assay: Percent treated was determined after administration at 62.5 mg/kg orally; format: functional; conditions: route oral; summary of the method: as §5
[33] = test system: Mus musculus; assay: Tested for 60-day survivors after administration at 125 mg/kg orally in M5076 mouse reticulum cell sarcoma; format: functional; conditions: route oral; summary of the method: as §4
[34] = test system: Mus musculus; assay: Percent treated was determined after administration at 250 mg/kg orally; format: functional; conditions: route oral; summary of the method: as §5
[35] = test system: Mus musculus; assay: Tested for 60-day survivors after administration at 500 mg/kg orally in M5076 mouse reticulum cell sarcoma; format: functional; conditions: route oral; summary of the method: as §4
[36] = test system: Mus musculus; assay: Percent treated was determined after administration at 500 mg/kg orally; format: functional; conditions: route oral; summary of the method: as §5
[37] = test system: Mus musculus; assay: Tested for 60-day survivors after administration at 750 mg/kg orally in M5076 mouse reticulum cell sarcoma; format: functional; conditions: route oral; summary of the method: as §4
[38] = test system: Mus musculus; assay: Percent inhibition against M5076 mouse reticulum cell sarcoma after administration at 250 mg/kg orally on day 20; format: functional; conditions: M5076, 480 h, route oral; summary of the method: as §3
[39] = test system: Mus musculus; assay: Weight change in M5076 mouse reticulum cell sarcoma after administration at 62.5 mg/kg orally; format: functional; conditions: route oral; summary of the method: as §2

CC(=O)Nc1ccn([C@@H]2O[C@H](CO)C=C2C#N)c(=O)n1
IC50 [1]: 97.8 µM
IC50 [2]: 68.8 µM

N#C[C@H]1[C@H](O)[C@@H](CO)O[C@H]1n1cnc2c(N)ncnc21
IC50 [1]: 163 µM
IC50 [3]: > 360 µM
IC50 [4]: > 360 µM
IC50 [5]: > 360 µM
IC50 [6]: > 360 µM
IC50 [7]: > 360 µM
IC50 [8]: 308 µM
IC50 [9]: > 360 µM
IC50 [10]: > 360 µM
IC50 [11]: > 360 µM
IC50 [2]: 5.8 µM
IC50 [12]: > 360 µM
IC50 [13]: > 360 µM
IC50 [14]: > 360 µM
IC50 [15]: > 360 µM
IC50 [16]: > 360 µM
IC50 [17]: > 360 µM

N#C[C@H]1C(O)[C@@H](CO)O[C@H]1n1ccc(=O)[nH]c1=O (stereo not given in full)
inhibition at 100 µg/mL [18]: 10.2%
inhibition at 100 µg/mL [19]: 8.4%

Nc1ccn([C@@H]2O[C@H](CO)[C@@H](O)[C@@H]2O)c(=O)n1 [CYTARABINE]
IC50 [1]: 2.3 µM
IC50 [3]: 57.6 µM
IC50 [5]: > 410 µM
IC50 [6]: 0.04 µM
IC50 [8]: > 410 µM
IC50 [9]: > 410 µM
IC50 [10]: > 410 µM
IC50 [11]: 1.1 µM
IC50 [2]: 0.05 µM
IC50 [13]: > 410 µM
IC50 [14]: > 410 µM
IC50 [15]: 0.62 µM
IC50 [16]: > 410 µM
IC50 [17]: > 410 µM

C[C@H]1O[C@@H](n2cc(F)c(=O)[nH]c2=O)[C@H](O)[C@@H]1O [DOXIFLURIDINE]
Weight change [20]: 0.8 g
Weight change [21]: 2.5 g
Weight change [22]: 1.8 g
inhibition in vivo at 750 mg/kg [23]: 50%
inhibition in vivo at 62.5 mg/kg [24]: 8%
Survivors [25]: 0
T/C [26]: 92%
T/C [27]: 98%
inhibition in vivo at 500 mg/kg [28]: 19%
inhibition in vivo at 125 mg/kg [29]: 18%
Survivors [30]: 0
Weight change [31]: 2 g
T/C [32]: 88%
Survivors [33]: 0
T/C [34]: 86%
Survivors [35]: 0
T/C [36]: 104%
Survivors [37]: 0
inhibition in vivo at 250 mg/kg [38]: 15%
Weight change [39]: 2.8 g
